Experimental data: ChEMBL document CHEMBL1165851, “Synthesis and inhibitory evaluation of cyclohexen-2-yl- and cyclohexyl-substituted phenols and quinones to endothelial cell and cancer cells” (Eur J Med Chem, 2010); call rule not given here

How the values were obtained:
A549 = assay: Antiproliferative activity human A549 cells after 96 hrs by MTT assay
MCF7 = assay: Antiproliferative activity human MCF7 cells after 96 hrs by MTT assay
HUVEC = assay: Antiproliferative activity HUVEC after 96 hrs by MTT assay
Bel-7402 = assay: Antiproliferative activity human Bel7402 cells after 96 hrs by MTT assay
[1] = Antiproliferative activity human CCC-HPF1 cells after 20 hrs by MTT assay; format: cell-based; settings: ccc-hpf1, 96 h, in the assay text read “96 hrs” for “20 hrs”
Outline: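 HUVECs isolated from fresh umbilical cords and used at passages 3–8, grown in EGM-2. A549 and Bel-7402 in RPMI 1640; MCF-7 and ccc-HPF-1 in DMEM; all at 37 °C, 5% CO2. Seeded 1000 (HUVEC, Bel-7402), 1500 (MCF-7, ccc-HPF-1) or 2000 (A549) cells/well and left 20 h. Compound then added from PBS dilutions (final DMSO 0.1%), triplicate, 96 h. Readout MTT viability; IC50/CC50 from viability versus concentration.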

[2] = Homo sapiens, A549, 96 h, read-out: IC50
[3] = Homo sapiens, MCF7, 96 h, read-out: IC50
[4] = Homo sapiens, HUVEC, 96 h, read-out: IC50
[5] = Homo sapiens, Bel-7402, 96 h, read-out: IC50

| IC50 (A549; [2]) [µM] | IC50 (MCF7; [3]) [µM] | IC50 (Bel-7402; [5]) [µM] | IC50 (A549; a549) | IC50 (MCF7; mcf7) | IC50 (Bel-7402; bel-7402) | SMILES | IC50 (HUVEC; [4]) [µM] | IC50 (HUVEC; huvec) | CC50 [1] |
| --- | --- | --- | --- | --- | --- | --- | --- | --- | --- |
| 35.6 | 32.4 | 30 | – | – | – | Cc1ccc(C2C=CCCC2)c(O)c1O (stereo not given) | 27.1 | – | – |
| 30.9 | ≥ 50 | ≥ 50 | – | – | – | CC1=CC(=O)C(C2C=CCCC2)=CC1=O (stereo not given) | 9.1 | – | – |
| 36.3 | ≥ 50 | 30.3 | – | – | – | CC(C)(C)c1cc(O)c(C2CCCCC2)cc1O | 7.4 | – | – |
| – | – | – | Not Active | Not Active | Not Active | Oc1cccc2c1C1CCCCC1O2 (stereo not given) | – | Not Active | Not Active |
| – | – | – | Not Active | Not Active | Not Active | Cc1c(O)ccc(C2C=CCCC2)c1O (stereo not given) | – | Not Active | Not Active |
| 31.8 | 40.2 | 31.2 | – | – | – | O=C1C=C(C2C=CCCC2)C(=O)c2ccccc21 (stereo not given) | 26.7 | – | – |
| ≥ 50 | ≥ 50 | ≥ 50 | – | – | – | Oc1ccccc1C1C=CCCC1 (stereo not given) | 31.5 | – | – |
| ≥ 50 | ≥ 50 | ≥ 50 | – | – | – | Oc1c(C2C=CCCC2)ccc(C2C=CCCC2)c1O (stereo not given) | 28.8 | – | – |
| 34.4 | ≥ 50 | 26.9 | – | – | – | Cc1cc(O)c(O)c(C2C=CCCC2)c1 (stereo not given) | 15.3 | – | – |
| 9.5 | 26.4 | 8.5 | – | – | – | Cc1cc(O)c(O)cc1C1C=CCCC1 (stereo not given) | 4.7 | – | – |
| ≥ 50 | ≥ 50 | ≥ 50 | – | – | – | Cc1c(O)c(C2C=CCCC2)cc(C2C=CCCC2)c1O (stereo not given) | 33 | – | – |
| ≥ 50 | ≥ 50 | ≥ 50 | – | – | – | Oc1cc(C2C=CCCC2)c(O)cc1C1C=CCCC1 (stereo not given) | 2 | – | – |
| ≥ 50 | ≥ 50 | ≥ 50 | – | – | – | Oc1c(C2C=CCCC2)ccc2ccccc12 (stereo not given) | 22 | – | – |
| 27.7 | 31.1 | 22.7 | – | – | – | Cc1cc(O)c(O)cc1C1CCCCC1 | 8.3 | – | – |
| ≥ 50 | ≥ 50 | ≥ 50 | – | – | – | O=C1C=C(C2C=CCCC2)C(=O)C=C1C1C=CCCC1 (stereo not given) | 6.2 | – | – |
| ≥ 50 | ≥ 50 | ≥ 50 | – | – | – | CC(C)(C)c1cc(O)c(C2C=CCCC2)cc1O (stereo not given) | 1.4 | – | – |
| ≥ 50 | ≥ 50 | ≥ 50 | – | – | – | CC(C)(C)C1=CC(=O)C(C2C=CCCC2)=CC1=O (stereo not given) | 6.8 | – | – |
| ≥ 50 | ≥ 50 | ≥ 50 | – | – | – | CC(C)(C)c1cc2c(cc1O)C1CCCCC1O2 (stereo not given) | 22.4 | – | – |
| ≥ 50 | ≥ 50 | ≥ 50 | – | – | – | CC(C)(C)c1cc(O)cc(C2C=CCCC2)c1O (stereo not given) | 11.6 | – | – |
| ≥ 50 | ≥ 50 | ≥ 50 | – | – | – | Oc1cc(C2CCCCC2)c(O)cc1C1CCCCC1 | 8.2 | – | – |
| 31.9 | ≥ 50 | 31.3 | – | – | – | O=C1C=C(C2CCCCC2)C(=O)C=C1C1CCCCC1 | 7.8 | – | – |
| ≥ 50 | ≥ 50 | ≥ 50 | – | – | – | CC(C)(C)C1=CC(=O)C(C2CCCCC2)=CC1=O | 6 | – | – |
| – | – | – | Not Active | Not Active | Not Active | Cc1cc(O)c2c(c1)OC1CCCCC21 (stereo not given) | – | Not Active | Not Active |
| ≥ 50 | ≥ 50 | ≥ 50 | – | – | – | CC(C)(C)c1cc(O)c(O)c(C2C=CCCC2)c1 (stereo not given) | 10 | – | – |
| – | – | – | Not Active | Not Active | Not Active | Cc1cc(O)c(C2C=CCCC2)c(O)c1 (stereo not given) | – | Not Active | Not Active |
| – | – | 0.58 | – | – | – | COc1cccc2c1C(=O)c1c(O)c3c(c(O)c1C2=O)C[C@@](O)(C(=O)CO)C[C@@H]3O[C@H]1C[C@H](N)[C@H](O)[C@H](C)O1 [DOXORUBICIN] | – | – | – |
| 0.0049 | – | – | – | – | – | CC(=O)O[C@H]1C(=O)[C@@]2(C)[C@H]([C@H](OC(=O)c3ccccc3)[C@]3(O)C[C@H](OC(=O)[C@H](O)[C@@H](NC(=O)c4ccccc4)c4ccccc4)C(C)=C1C3(C)C)[C@]1(OC(C)=O)CO[C@@H]1C[C@@H]2O [PACLITAXEL] | – | – | – |

| SMILES | IC50 (A549; [2]) [µM] | IC50 (MCF7; [3]) [µM] | IC50 (Bel-7402; [5]) [µM] | IC50 (A549; a549) | IC50 (MCF7; mcf7) | IC50 (Bel-7402; bel-7402) | IC50 (HUVEC; [4]) [µM] | IC50 (HUVEC; huvec) | CC50 [1] |
| --- | --- | --- | --- | --- | --- | --- | --- | --- | --- |
| CO[C@@H]1[C@H](OC(=O)NC(=O)CCl)CCC2(CO2)[C@H]1[C@@]1(C)O[C@@H]1CC=C(C)C (single isomer, unassigned) [O-CHLOROACETYLCARBAMOYLFUMAGILLOL] | 50 | ≥ 50 | ≥ 50 | – | – | – | 0.0089 | – | – |
